What was measured:
ATM [1] = biological target: T1, ATM (Homo sapiens, UniProt Q13315); assay: ATM-SPARK reporter imaging in living HEK293 cells, ATM activated by etoposide; format: cell-based
ATM [2] = biological target: T1, ATM; assay: ATM-SPARK activation by DNA-damaging drugs in U87 cells; format: cell-based
ATR = ATR (Homo sapiens, UniProt Q13535); assay: Western blot of phosphorylated ATR; format: cell-based; details: HEK293 cells, NCS-induced DNA damage
Procedure, shortened: (§1)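 HEK293 cells were pretreated 1 h with a test compound titration starting at 1 μM, then given NCS (500 ng/ml) for 1 h. Lysates were resolved on 4–12% bis-tris gels, probed with primary antibodies (1:1000) and HRP secondaries, and detected by ECL on film. The phospho/total band ratio was normalized to DMSO-treated cells. IC50 was obtained by nonlinear fit.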

[3] = test system: ATM-deficient MDA-MB-231 cells; assay: Growth inhibition with NCS in ATM-deficient MDA-MB-231 cells; format: cell-based, human; details: ATM-deficient cell line
HeLa cells = assay: HeLa cell growth assay; format: cell-based, human
ATM [4] = biological target: T1, ATM; assay: ATM-SPARK ATM activity in HeLa or T98G cancer cells preincubated with inhibitor; format: cell-based; details: HeLa and T98G cells, ATM activated using etoposide
DNA-PK = DNA-PK (Homo sapiens, UniProt P78527); assay: Western blot of phosphorylated DNA-PK; format: cell-based; details: HEK293 cells, NCS-induced DNA damage
Procedure, shortened: as §1

ATM [5] = biological target: T1, ATM; assay: Western blot of phosphorylated ATM; format: cell-based
Procedure, shortened: as §1

ATM [6] = biological target: T1, ATM; format: cell-based; details: HEK293 cells preincubated with NCS

T1 sequence (Q13315 whole entry): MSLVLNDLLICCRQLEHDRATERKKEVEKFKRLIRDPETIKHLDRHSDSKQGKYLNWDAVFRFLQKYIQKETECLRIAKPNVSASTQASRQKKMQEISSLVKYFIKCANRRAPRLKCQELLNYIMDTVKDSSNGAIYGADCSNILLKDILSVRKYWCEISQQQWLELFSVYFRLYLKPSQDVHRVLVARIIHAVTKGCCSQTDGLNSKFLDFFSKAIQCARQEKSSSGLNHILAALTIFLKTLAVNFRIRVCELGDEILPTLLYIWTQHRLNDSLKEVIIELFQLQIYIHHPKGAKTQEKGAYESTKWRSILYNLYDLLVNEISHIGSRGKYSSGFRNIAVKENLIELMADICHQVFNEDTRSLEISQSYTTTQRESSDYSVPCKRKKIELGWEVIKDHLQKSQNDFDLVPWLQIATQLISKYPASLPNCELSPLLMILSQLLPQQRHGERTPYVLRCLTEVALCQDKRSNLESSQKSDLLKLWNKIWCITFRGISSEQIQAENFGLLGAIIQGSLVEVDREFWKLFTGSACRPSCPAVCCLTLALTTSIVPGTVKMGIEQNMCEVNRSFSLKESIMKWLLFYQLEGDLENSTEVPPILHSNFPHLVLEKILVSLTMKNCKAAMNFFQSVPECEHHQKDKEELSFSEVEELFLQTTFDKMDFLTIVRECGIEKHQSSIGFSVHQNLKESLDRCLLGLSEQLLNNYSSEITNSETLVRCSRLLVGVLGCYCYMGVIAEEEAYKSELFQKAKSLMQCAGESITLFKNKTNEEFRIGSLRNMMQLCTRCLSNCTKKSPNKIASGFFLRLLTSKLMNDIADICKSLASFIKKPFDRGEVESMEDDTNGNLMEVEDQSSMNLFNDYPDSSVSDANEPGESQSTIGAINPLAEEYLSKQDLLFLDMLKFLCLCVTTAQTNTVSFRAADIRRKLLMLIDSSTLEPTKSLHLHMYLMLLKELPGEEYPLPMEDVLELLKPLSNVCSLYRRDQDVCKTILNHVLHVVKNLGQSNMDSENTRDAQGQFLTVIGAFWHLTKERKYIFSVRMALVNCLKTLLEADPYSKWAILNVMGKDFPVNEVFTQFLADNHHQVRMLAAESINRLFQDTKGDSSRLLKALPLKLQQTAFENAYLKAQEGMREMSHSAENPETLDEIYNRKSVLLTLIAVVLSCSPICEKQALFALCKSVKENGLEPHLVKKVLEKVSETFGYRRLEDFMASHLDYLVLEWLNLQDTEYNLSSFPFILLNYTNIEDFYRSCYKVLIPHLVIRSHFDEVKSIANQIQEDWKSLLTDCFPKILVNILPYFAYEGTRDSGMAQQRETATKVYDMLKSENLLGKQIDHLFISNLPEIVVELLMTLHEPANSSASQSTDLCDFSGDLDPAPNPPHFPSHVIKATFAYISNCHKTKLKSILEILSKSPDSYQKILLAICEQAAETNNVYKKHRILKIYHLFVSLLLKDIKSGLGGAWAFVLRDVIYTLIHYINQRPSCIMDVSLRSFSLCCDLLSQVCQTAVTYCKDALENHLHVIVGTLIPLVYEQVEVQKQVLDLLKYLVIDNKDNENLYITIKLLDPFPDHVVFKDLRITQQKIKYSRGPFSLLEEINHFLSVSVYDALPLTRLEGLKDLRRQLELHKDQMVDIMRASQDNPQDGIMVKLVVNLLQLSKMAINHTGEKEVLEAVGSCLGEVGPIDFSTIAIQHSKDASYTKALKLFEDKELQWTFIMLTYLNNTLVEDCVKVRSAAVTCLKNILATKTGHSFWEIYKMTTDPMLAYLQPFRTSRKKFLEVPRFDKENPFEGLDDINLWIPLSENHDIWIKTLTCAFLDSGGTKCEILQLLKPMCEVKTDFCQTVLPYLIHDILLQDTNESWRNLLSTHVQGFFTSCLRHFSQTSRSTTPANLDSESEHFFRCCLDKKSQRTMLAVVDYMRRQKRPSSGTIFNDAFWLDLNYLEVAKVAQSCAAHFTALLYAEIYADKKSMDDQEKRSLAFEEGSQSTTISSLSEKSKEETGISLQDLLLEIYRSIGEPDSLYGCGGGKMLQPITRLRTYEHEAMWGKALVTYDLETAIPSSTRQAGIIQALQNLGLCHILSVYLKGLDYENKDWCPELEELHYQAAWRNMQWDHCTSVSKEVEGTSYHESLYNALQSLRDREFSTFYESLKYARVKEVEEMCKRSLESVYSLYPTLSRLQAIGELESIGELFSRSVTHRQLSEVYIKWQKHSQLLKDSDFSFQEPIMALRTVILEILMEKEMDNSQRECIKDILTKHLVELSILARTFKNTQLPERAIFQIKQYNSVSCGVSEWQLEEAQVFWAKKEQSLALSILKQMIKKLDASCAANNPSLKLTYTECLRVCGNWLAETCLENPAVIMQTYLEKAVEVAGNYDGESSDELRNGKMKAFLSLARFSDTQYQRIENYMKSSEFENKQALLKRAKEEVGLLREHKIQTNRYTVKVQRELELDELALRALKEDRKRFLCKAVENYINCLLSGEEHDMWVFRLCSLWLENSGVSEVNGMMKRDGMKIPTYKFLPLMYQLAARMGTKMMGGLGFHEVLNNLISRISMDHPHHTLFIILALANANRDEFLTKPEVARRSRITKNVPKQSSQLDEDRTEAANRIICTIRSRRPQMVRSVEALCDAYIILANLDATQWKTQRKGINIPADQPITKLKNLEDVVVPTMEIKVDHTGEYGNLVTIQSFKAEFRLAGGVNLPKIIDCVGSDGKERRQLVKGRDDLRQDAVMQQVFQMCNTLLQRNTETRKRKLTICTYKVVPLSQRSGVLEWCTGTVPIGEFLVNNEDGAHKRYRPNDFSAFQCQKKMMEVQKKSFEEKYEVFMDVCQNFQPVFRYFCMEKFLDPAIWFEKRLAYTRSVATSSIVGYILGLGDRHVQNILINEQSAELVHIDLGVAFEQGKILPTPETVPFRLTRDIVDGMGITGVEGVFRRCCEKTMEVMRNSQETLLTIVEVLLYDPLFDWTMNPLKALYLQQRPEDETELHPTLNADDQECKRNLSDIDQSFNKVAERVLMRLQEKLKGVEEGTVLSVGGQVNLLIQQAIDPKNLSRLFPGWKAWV

## CN1CCN(c2ccc(-n3cc(-c4ccncc4OCC4CCNCC4)cn3)cc2)CC1 [MELK-8A]
ATM [1]
  inhibitory activity against ATM (ATM-SPARK signal): no activity against ATM

## CC[C@@]1(O)C(=O)OCc2c1cc1n(c2=O)Cc2cc3ccccc3nc2-1 [camptothecin]
ATM [2]
  activation of ATM (ATM-SPARK signal): failed to activate ATM

## O=C1NC(=O)/C(=C\c2ccc3nccnc3c2)S1 [AS605240]
ATM [1]; 1 μM compound
  ATM activity in inhibitor-incubated cells (ATM-SPARK signal), screening: blocked ATM

## COc1ccc(-c2ccc3ncc4c(c3c2)n(-c2ccc(N3CCNCC3)c(C(F)(F)F)c2)c(=O)n4C)cn1 [BGT226]
ATR
  inhibition of ATR (pATR 1989 Western blot): no inhibitory activity
[3]
  effect in growth inhibition when combined with NCS: lost
HeLa cells; NCS + 4 nM or 11 nM inhibitor (fig. S26)
  sensitization of growth inhibition in response to NCS treatment: sensitizes
ATM [4]
  activity against ATM in cancer cells (ATM-SPARK): potent activity against ATM
DNA-PK
  fold lower activity against DNA-PK than against ATM: 30 fold
ATM [5]
  IC50: 3.1 ± 0.8 nM

## O=c1cc(-c2cccc3c2Sc2ccccc2S3)oc(N2CCOCC2)c1 [KU-55933]
ATM [6]
  half-time of ATM-SPARK droplet disassembly: ~ 1.5 min
  time to disassembly of ATM-SPARK reporter droplets after inhibitor addition: ≤ 4 min

## neocarzinostatin [NCS]
HeLa cells; NCS 180 ng/ml, 3 days
  inhibition of cancer cell proliferation by NCS itself: ~ 35%
